Drawing on ChEMBL document CHEMBL1134307, “trans-4-[4-(Methoxyphenyl)cyclohexyl]-1-arylpiperazines: a new class of potent and selective 5-HT(1A) receptor ligands as conformationally constrained analogues of 4-[3-(5-methoxy-1,2,3,4-tetrahydronaphthalen-1-yl)propyl]-1-arylpiperazines” (J Med Chem, 2001), this text covers Ki for seven molecules.

Assay [1] deals with T1, 5-hydroxytryptamine receptor 1A (Homo sapiens, UniProt P08908).
T1 sequence (P08908 whole entry): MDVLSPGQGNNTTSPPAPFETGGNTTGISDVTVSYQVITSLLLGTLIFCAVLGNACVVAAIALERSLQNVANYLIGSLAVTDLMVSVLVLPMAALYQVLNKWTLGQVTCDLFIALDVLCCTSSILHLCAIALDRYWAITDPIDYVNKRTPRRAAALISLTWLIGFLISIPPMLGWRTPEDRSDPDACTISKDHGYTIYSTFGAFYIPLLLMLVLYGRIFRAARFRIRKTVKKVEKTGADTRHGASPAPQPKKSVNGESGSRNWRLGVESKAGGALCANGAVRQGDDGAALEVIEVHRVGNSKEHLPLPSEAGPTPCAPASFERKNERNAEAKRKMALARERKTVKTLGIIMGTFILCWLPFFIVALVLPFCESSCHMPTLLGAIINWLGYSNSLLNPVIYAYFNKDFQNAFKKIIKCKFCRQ
The assay can be described thus: Binding affinity on human cloned 5-hydroxytryptamine 1A receptor transfected in human cell lines(He La). Summed up:
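HeLa cells stably expressing human 5-HT1A (genomic clone G-21), grown in DMEM with 10% FCS. […] Nonspecific binding with 10 µM 5-HT. Filtration through PEI-pretreated filters.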

Assay [2] addresses T2, Alpha-1A adrenergic receptor (Homo sapiens, UniProt P35348).
T2 sequence (P35348 whole entry): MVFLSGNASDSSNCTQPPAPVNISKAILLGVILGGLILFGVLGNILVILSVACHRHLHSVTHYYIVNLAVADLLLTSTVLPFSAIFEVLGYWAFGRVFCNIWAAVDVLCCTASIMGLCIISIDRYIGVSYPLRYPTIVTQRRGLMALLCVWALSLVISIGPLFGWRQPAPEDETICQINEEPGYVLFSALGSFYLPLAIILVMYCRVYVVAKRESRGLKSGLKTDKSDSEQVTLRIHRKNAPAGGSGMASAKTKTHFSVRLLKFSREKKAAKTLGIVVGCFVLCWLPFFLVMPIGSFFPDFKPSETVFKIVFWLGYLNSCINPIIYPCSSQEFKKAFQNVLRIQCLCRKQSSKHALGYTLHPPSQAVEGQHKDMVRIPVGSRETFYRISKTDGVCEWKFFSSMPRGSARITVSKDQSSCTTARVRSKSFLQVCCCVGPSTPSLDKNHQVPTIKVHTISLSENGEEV
Put plainly: Binding affinity was determined on human cloned Alpha-1A adrenoceptor. In a few lines: (§1)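 Membranes from CHO cells stably expressing each human α1-adrenoceptor subtype, incubated in 50 mM Tris pH 7.4 with 0.2 nM [3H]prazosin and competing drugs (1 pM–10 µM), 30 min at 25 °C. Nonspecific binding with 10 µM phentolamine. Stopped with ice-cold Tris and filtration through 0.2% PEI-pretreated filters.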

Assay [3] has as its target T3, Alpha-1B adrenergic receptor (Homo sapiens, UniProt P35368).
T3 sequence (P35368 whole entry): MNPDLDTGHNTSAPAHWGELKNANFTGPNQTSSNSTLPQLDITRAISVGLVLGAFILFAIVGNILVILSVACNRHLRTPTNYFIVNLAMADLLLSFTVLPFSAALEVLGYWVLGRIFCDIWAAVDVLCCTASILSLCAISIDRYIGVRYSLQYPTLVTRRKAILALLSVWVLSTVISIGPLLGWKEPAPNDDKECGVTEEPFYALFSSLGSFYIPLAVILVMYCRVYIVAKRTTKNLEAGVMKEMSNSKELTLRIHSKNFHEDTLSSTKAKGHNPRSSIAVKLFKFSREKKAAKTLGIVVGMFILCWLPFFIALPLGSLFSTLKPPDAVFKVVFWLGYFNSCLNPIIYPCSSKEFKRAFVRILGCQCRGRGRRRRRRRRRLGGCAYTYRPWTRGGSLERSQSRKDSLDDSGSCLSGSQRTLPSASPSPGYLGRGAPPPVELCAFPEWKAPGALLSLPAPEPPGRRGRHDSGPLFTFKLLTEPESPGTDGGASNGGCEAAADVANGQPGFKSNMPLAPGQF
The assay can be described thus: Binding affinity was determined on human cloned alpha-1B adrenergic receptor. Summed up:
as §1

Assay [4] deals with D(2) dopamine receptor (Rattus norvegicus, UniProt P61169). The assay can be described thus: Binding affinity towards dopamine receptor D2 in rat striatal membranes. The format is cell membranes, Striatum, Membrane.

Molecules are shown by their SMILES.

Chain of D(2) dopamine receptor (P61169 whole entry): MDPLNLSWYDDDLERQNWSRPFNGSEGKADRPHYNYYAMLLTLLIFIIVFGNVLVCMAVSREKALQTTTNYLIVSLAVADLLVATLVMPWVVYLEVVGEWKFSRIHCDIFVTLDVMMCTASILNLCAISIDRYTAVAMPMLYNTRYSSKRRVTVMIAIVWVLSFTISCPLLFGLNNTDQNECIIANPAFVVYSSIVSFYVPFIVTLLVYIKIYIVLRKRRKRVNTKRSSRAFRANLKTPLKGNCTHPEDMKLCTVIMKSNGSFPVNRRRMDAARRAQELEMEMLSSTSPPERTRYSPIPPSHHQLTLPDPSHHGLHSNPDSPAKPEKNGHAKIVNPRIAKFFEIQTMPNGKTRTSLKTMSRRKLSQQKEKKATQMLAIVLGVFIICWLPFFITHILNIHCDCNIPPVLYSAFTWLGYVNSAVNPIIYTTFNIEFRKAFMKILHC

Consider `COc1cccc2c(CCCN3CCN(c4ccccn4)CC3)cccc12`, for which the Ki amounted to 3 nM in assay [1], 1.62 nM in assay [2], 4.21 nM in assay [3] and 450 nM in assay [4].
As to `COc1cccc2c1CCCC2CCCN1CCN(c2ccccn2)CC1` (configuration not stated), the results for the Ki in assay [2], in assay [3] and in assay [4] were 0.33 nM, 7.88 nM and 117 nM, respectively.
In the case of `COc1cccc(C2CCC(N3CCN(c4ccccc4OC)CC3)CC2)c1` (stereo in doubt; trans), the Ki in assay [1] is 0.21 nM; in assay [2] it was 4.98 nM; in assay [3], 43.3 nM; in assay [4] it was 60 nM.
As to `COc1cccc2c(CCCNCCOc3ccccn3)cccc12`, the Ki was 0.86 nM in assay [1], 14.6 nM in assay [2], 270 nM in assay [3] and 378 nM in assay [4].
Take `COc1cccc(C2CCC(NCCOc3ccccn3)CC2)c1` (stereo in doubt): the Ki in assay [1] turned out to be 3.77 nM; in assay [2] it was 201 nM; in assay [3], 332 nM; in assay [4], 586 nM.
With `COc1cccc2c1CCCC2CCCNCCOc1ccccn1` (configuration not stated), the Ki is 0.23 nM in assay [1], 0.55 nM in assay [2], 26.4 nM in assay [3] and over 850 nM in assay [4].
For the molecule `COc1cccc(C2CCC(N3CCN(c4ccccn4)CC3)CC2)c1` (trans isomer), the Ki in assay [1] is 0.2 nM; in assay [2], 33 nM; in assay [3] it was 53.1 nM; in assay [4], 2190 nM.
